A selection: hits, their analogues and other compounds. The true share with any hit is near 3.8%.
HSP90 inh: HSP90 refolding inhibition in rabbit reticulocyte lysate; luciferase refolding luminescence, 3 h; inhibition, % at 5.6 µM; 0.91% of 290,000 active; AID 1789;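 active = inhibition above the screen-wide mean plus 3 SD, computed separately per campaign, cut at about 16% in these data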;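 also: inhibitors lower the luminescence because luciferase stays unfolded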
Lipid droplet: modulators of hepatic lipid droplet formation. AML12 mouse hepatocytes, oleate lipid droplets, BODIPY imaging. 0.4% of 240,000 active. inhibition, % at 6.5 µM;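 active = lipid droplet intensity inhibited by at least 50%, with more than 500 cells counted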
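Material – AML12 mouse liver cells · Also added – oleate loading, 100 µM · Compound dosing – 6.5 µM single-point dosing · Times – overnight treatment with compound plus oleate · Measured by – fluorescence imaging, 20x objective, two fields per well · Read-out – percent inhibition of filter-corrected integrated lipid droplet intensity per well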
HSF1 activator: increases HSF-1 driven luciferase reporter signal. NIH3T3-HGL HSF-1 luciferase reporter, MG132, 8 h; 100% = twice DMSO control signal. activation, % at 9 µM. 1.7% of 300,000 active;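 active = mean replicate activation of at least 50% with a set share of replicates each reaching 50%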
NS3 helicase inh: blocks Hepatitis C virus NS3 helicase unwinding; inhibition, % at 10.9 µM; NS3 helicase DNA unwinding, Cy5 molecular beacon fluorescence; 0.56% of 290,000 active;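 active = inhibition above the mean of all tested compounds plus 3 SD, set per campaign, cut at about 35% in these data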
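System: NS3 helicase fragment of HCV / Schedule: 1 h at 25 °C / Control set: DMSO alone as 0% and 110 µM thioflavine S as 100% / Reagent: Cy5/quencher beacon DNA duplex and ATP to start / Technique: Cy5 fluorescence / Replication: singlicate / Evaluation: % inhibition of end-to-start signal ratio versus controls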
HSF1 inhib: HSF1 inhibition; NIH3T3-HGL HSE-luciferase, MG132-induced, luminescence 8 h; active compounds read low; activity change, negative = inhibition, % at 7.5 µM (by protocol); 0.77% of 300,000 active; AID 2098;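 active = more than half of replicate wells show activity change below -50%, luminescence cut by over half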;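 also: luciferase reports HSF-1 transcriptional activity via heat shock element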
Numbers stand for hits; 0 = inactive; - = not tested or not shown.

SMILES | HSP90 inh | Lipid droplet | HSF1 activator | NS3 helicase inh | HSF1 inhib
CC(NC(=O)COC(=O)/C=C/c1ccco1)c1ccccc1 (stereo not drawn) | 0 | 0 | 0 | 0 | 0
O=S1(=O)[C@H]2C[C@@H]3C=C[C@@]2(CN1Cc1ccc(F)cc1)O3 | 0 | 0 | 0 | 0 | 0
CCOC(=O)N/N=C/c1c(C)nn(-c2ccccc2Cl)c1Cl | 0 | 0 | 0 | 0 | 0
COCC(=O)Nc1nc2ccc(C)cc2s1 | 17 | 0 | 0 | 0 | 0
CCOc1ccc2[nH]c(C)c(CN3CCCCCC3)c(=O)c2c1 | 0 | 0 | 0 | 0 | 0
O=C(Nc1ccc(Cl)cn1)c1ccc([N+](=O)[O-])o1 | 0 | 0 | 140 | 0 | 0
COc1cccc2cc(C(=O)NCc3ccco3)c(=O)oc12 | 0 | 0 | 0 | 0 | 0
C=CC(=O)Oc1ccc(N2Cc3ccccc3C2=O)cc1 | - | - | 70 | - | 0
Cc1cc2ncc(-c3ccc(Cl)cc3)cn2n1 | 0 | 0 | 0 | 0 | 0
Cc1ccc(S(=O)(=O)CC(=O)c2ccc3c(c2)OCCO3)cc1 | 0 | 0 | 0 | 0 | 0
Cc1cc2oc(=O)ccc2cc1[N+](=O)[O-] | 0 | 0 | 0 | 0 | 0
Cc1ccc(C)c(OCCC(=O)NCCc2ccc(Cl)cc2)c1 | 0 | 0 | 0 | 0 | 0
Cc1ccc(Nc2nc(NCCCN3CCOCC3)nc(N)c2[N+](=O)[O-])cc1 | 0 | 0 | 69 | 0 | 0
CC(C)=NNC(=O)C1=NNC(=O)C1 | 0 | 0 | 0 | 0 | 0
COc1ccccc1NC(=O)c1ccc(S(=O)(=O)N(C)C)cc1 | 0 | 0 | 0 | 0 | 0
CC(Sc1ccccc1)C(=O)NN=C1CCCCCC1 (stereo not drawn) | 0 | 0 | 0 | 0 | 0
COc1ccccc1NC(=O)C(C)OC(=O)c1cccc(-n2cnnn2)c1 (stereo not drawn) | - | - | 0 | - | 0
CCN1CCN(CC(=O)Nc2ccc(S(=O)(=O)N3C(C)CCCC3C)cc2)CC1 (stereo not drawn) | 0 | 0 | 0 | 0 | 0
CC(=O)Nc1sc(C)c(C)c1C(=O)OCCOc1ccccc1 | 0 | 0 | 62 | 0 | 0
COC(=O)c1c(N2C(=O)[C@H]3[C@@H](C2=O)[C@]2(C(=O)Nc4c(C)cccc42)N2CCC[C@@H]32)sc(C)c1C | 0 | 0 | 0 | 0 | -73.8
COc1ccccc1Nc1nc(NCCCN(C)C)nc(N)c1[N+](=O)[O-] | 0 | 0 | 0 | 0 | -73
CCC1Oc2ccc(C)cc2N(Cc2cccc(C)c2)C1=O (stereo not drawn) | 0 | - | 54 | 0 | 0
O=C1CCC([N+](=O)[O-])C(c2ccccc2F)N1 (stereo not drawn) | 0 | 0 | 0 | 0 | 0
CCOC(=O)CC1NCCc2c1[nH]c1ccc(OC)cc21 (stereo not drawn) | 0 | 0 | 57.8 | 0 | 0
Cc1ccc(C(=O)Nc2ccccc2Sc2ccccc2)cc1 | 0 | 0 | 57 | 0 | 0
SMILES | HSP90 inh | Lipid droplet | HSF1 activator | NS3 helicase inh | HSF1 inhib
C=CS(=O)(=O)c1ccc(Oc2ccc(S(=O)(=O)C=C)cc2)cc1 | 0 | 0 | 0 | 0 | -93
O=C(O)C(C(=O)/C=C/c1ccco1)=C1SCCS1 | 0 | 0 | 0 | 0 | 0
Cc1cc(N2CCOCC2)ccc1/C=C1\SC(=O)N(C(C)C)C1=O | 0 | - | 78.3 | 0 | 0
CCn1nc([N+](=O)[O-])c(C(C#N)c2nc3cc(C(F)(F)F)ccc3s2)c(Cl)c1=O (stereo not drawn) | 0 | 0 | 64.1 | 0 | 0
CCOc1ccccc1NC(=O)CC1SC(=N)N(c2ccccc2)C1=O (stereo not drawn) | 0 | 0 | - | 0 | -
CCCCN1/C(=C/c2ccc3ccccc3[n+]2CC)Sc2ccccc21 | 0 | 0 | 57 | 0 | 0
COC(=O)C1=C(CS(=O)(=O)c2ccccc2)NC(=O)NC1c1ccc(OC)c(OC)c1 (stereo not drawn) | 0 | 0 | 0 | 0 | 0
COc1ccc(OCCN(C)Cc2c(O)ccc3ccccc23)cc1 | 0 | 0 | 130.0 | 0 | 0
COc1ccc2nc(C)cc(NCc3ccc(F)cc3)c2c1 | 0 | 0 | 0 | 0 | 0
Cc1nc(-c2ccc3c(c2)OCCO3)cs1 | 0 | 0 | 0 | 0 | 0
COc1ccc(C(=O)COC(=O)c2cccnc2SC)cc1 | 0 | 0 | 67.8 | 0 | 0
COc1ccc(CN2C(=NC(=O)CCC3CCCC3)SC3CS(=O)(=O)CC32)cc1 (stereo not drawn) | 0 | 0 | 0 | 0 | -71
O=C(NCC1CCCO1)c1ccc(Cl)c(S(=O)(=O)Nc2ccccc2)c1 (stereo not drawn) | 0 | 0 | 0 | 0 | 0
O=C(CCCl)Nc1nc2c(s1)CCc1ccccc1-2 | 0 | 0 | 175 | 0 | 0
O=C(Nc1cccc2ccccc12)/C(=C/c1cccc([N+](=O)[O-])c1)NC(=O)c1cccs1 | 0 | 0 | 0 | 0 | 0
Cc1c(NC(=O)Nc2ccc([N+](=O)[O-])cc2)c(=O)n(-c2ccccc2)n1C | 0 | - | 57.9 | 0 | 0
COc1ccc(CNC(C)CCc2ccccc2)cc1 (stereo not drawn) | 0 | 0 | 0 | 0 | -66.9
O=S(=O)(NCc1c(Cl)cccc1Oc1ccccc1)c1ccc(F)cc1 | 0 | 0 | 0 | 0 | 0
CCC(Oc1ccccc1OC)C(=O)N1CC(=O)Nc2ccccc21 (stereo not drawn) | 0 | 0 | 0 | 0 | 0
O=C(Cn1nc(Cc2ccncc2)c2ccccc2c1=O)Nc1cccnc1Cl | 0 | 0 | 0 | 0 | 0
O=C(CN1C(=O)c2ccccc2S1(=O)=O)c1ccc(F)cc1 | 0 | 0 | 0 | 0 | 0
CCN(CC)c1ccc(NC(=O)CSc2nc3ccccc3c(=O)n2-c2cc(S(=O)(=O)N(C)C)ccc2C)cc1 | 16 | 0 | 0 | 0 | 0
COc1ccc(C(=O)NCC(=O)OCc2ccccc2F)cc1 | 0 | 0 | 0 | 0 | 0
COc1ccc(C)cc1NC(=O)NCc1ccc(F)cc1 | 0 | 0 | 0 | 0 | 0
COC(=O)CNC(=O)Cn1ccc2ccccc2c1=O | 0 | - | 0 | 0 | 0
SMILES | HSP90 inh | Lipid droplet | HSF1 activator | NS3 helicase inh | HSF1 inhib
Cc1cccc(/C=C2\Sc3ccc(C(=O)N4CCC(C)CC4)cc3N(C)C2=O)c1 | 0 | 0 | 0 | 0 | 0
COc1ccccc1C(=O)NCC(=O)N/N=C(\C)Cc1ccccc1 | 0 | 0 | 0 | 0 | 0
O=C(c1cccc(-c2nnc(-c3ccccc3)o2)c1)N1CCCCC1 | 0 | 0 | 56.9 | 0 | 0
CNCc1c(OCc2ccccc2F)ccc2ccccc12 | 0 | 0 | 0 | 0 | -71
O=C(OCC(=O)N1CCc2ccccc2C1)c1cccs1 | 0 | 0 | 80 | 0 | 0
Cc1nc([N+](=O)[O-])c(Sc2nc3ccccc3[nH]2)n1Cc1ccccc1 | 0 | 0 | 56 | 0 | 0
Cc1noc(C(=O)Nc2ccc(F)cc2F)c1Cl | 0 | 0 | 0 | 0 | 0
CCOc1ccc(S(=O)(=O)N(CC)CC(=O)NC2CC2)cc1 | 0 | 0 | 0 | 0 | 0
CCN(CC)c1ccc(NC(=S)NC(=O)c2ccco2)cc1 | 0 | 0 | 180 | 0 | 0
Cc1cccc(NC(=O)CSc2nc3ccccc3nc2N2CCCCC2)c1 | 0 | 0 | 0 | 0 | 0
CC(=O)N(c1ccc2oc(=O)sc2c1)S(=O)(=O)c1ccc(C(=O)O)cc1 | 0 | 0 | 0 | 0 | -60
O=Cc1ccc(-c2ccc(F)cc2)o1 | 0 | 0 | 0 | 0 | 0
COc1ccc(-c2nc(CNS(=O)(=O)c3ccc(OC)c(OC)c3)cs2)cc1 | 0 | 0 | 0 | 0 | -62.6
O=C(Nc1ccc(Cl)cc1)Nc1csc([N+](=O)[O-])c1 | 0 | 0 | 84 | 0 | 0
